# Screens: PubChem, several laboratories
# The full list was thinned out, with hits kept by preference.
# NLRP3 yeast inh: NALP3 inflammasome inhibitors in reconstituted yeast, primary screen, luminescence, uHTS. Yeast reconstituted NLRP3/ASC/caspase-1, beta-gal luminescence, 24 h. inhibition, % at 10 µM. hit rate 0.39% among 330,000. AID 2825, 2010;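 active = inhibition of 50% or more; inactive = inhibition below 50%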;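 note: plate controls were induced DMSO wells for no effect and uninduced yeast grown without galactose for full effect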
# NALP1 inh: NALP1 inflammasome inhibitors in reconstituted yeast, colorimetric, S. cerevisiae, triplicate retest; S. cerevisiae NALP1/ASC/caspase-1 growth, X-gal OD620, 72 h; inhibition, % at 10 µM; hit rate 0.61% among 280,000; AID 2071, 2009; in the data active = inhibition mostly above about 24%, no sharp cut-off; inactive = mostly below about 32%
# PolyA inh: polyadenylation inhibitors in yeast reporter cells, primary screen, luminescence, S. cerevisiae; S. cerevisiae SKY197-pL101 polyadenylation reporter, beta-gal luminescence; efflux-impaired pdr1/pdr3 knockout yeast; score 100 = 6 SD above DMSO; AID 1875, 2009; activity score, % at 12 µM; hit rate 0.02% among 300,000;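 active = lowest replicate activity score at least 50, where 100 means six control SD above control mean; inconclusive = lowest score under 50 but half or more replicates reach 50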;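 note: yeast exposed to compound for 9 h at 30 °C; higher score means more reporter readthrough which indicates perturbed polyadenylation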
# Lmaj promast: Leishmania major promastigote growth inhibition, primary screen; Leishmania major promastigotes, resazurin fluorescence viability; inhibition, % at 10 µM; hit rate 9% among 200,000; in the data active = inhibition above about 50%;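 note: promastigotes grown with compound for 44 hours at 28 °C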
# T cruzi inh: inhibitors of intracellular T. cruzi growth, primary screen, luminescence, NIH3T3 host cells; T. cruzi beta-gal in NIH3T3, 90 h; inhibition, % (concentration not given with the values); hit rate 1.4% among 300,000; AID 1885, 2009;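 active = mean inhibition across valid replicates above about 55%, limit read from the data; inconclusive = mean below that limit but half or more replicates reach it; inactive = mean below it, under half of replicates reach it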;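 note: signal also drops with host cell toxicity which is not excluded here; 0% = plate median of DMSO wells and 100% = zero luminescence signal; higher percent means less beta-gal luminescence so fewer parasites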
#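 Incubation – ≥90 h infection period, 3 h prior cell attachment · System – NIH/3T3 fibroblasts plus reporter T. cruzi · Doses – compound pinned at 50 nL/well, DMSO · Read-out basis – percent inhibition of parasite-derived β-gal signal · Signal – luminescent β-galactosidase signal after 60 min lysis · Also added – 5000 T. cruzi trypomastigotes/well · Medium – Low-serum DMEM with 2% FBS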
# Calb FLC: C. albicans growth inhibition with fluconazole, primary screen, CaCi-2 strain, Alamar Blue fluorescence; C. albicans CaCi-2 + fluconazole, 48 h; growth inhibition, % (concentration not given with the values); hit rate 0.57% among 300,000; AID 1979, 2009;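 active = growth inhibition above about 58% in most replicates, limit read from the data, passing the limit was not always enough; inconclusive = exactly half the replicates above a set limit; inactive = most replicates below a set limit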;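 note: all wells also contain fluconazole at 8 µg/ml as a sub-toxic cotreatment; 0% = median of DMSO wells and 100% = median of geldanamycin control wells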
# Active calls of the source: *; ? = inconclusive; . = no result shown.
SMILES,NLRP3 yeast inh,NALP1 inh,PolyA inh,Lmaj promast,T cruzi inh,Calb FLC
CC(=O)Nc1cccc(C(=O)/C=C/c2ccc(/C=C/C(=O)c3cccc(NC(C)=O)c3)cc2)c1,15,40,32,80*,-4,-14
Cc1cc(Cl)ccc1NC(=O)CSc1nnc(Cc2cccs2)n1Cc1ccco1,4,9,11,86*,19,0
Cc1cc(O)c(/C=N/Nc2ccccc2Cl)c(=O)o1,12,25,-12,8,-4,-26
CCOc1cc(/C=C/c2ccc3cccc([N+](=O)[O-])c3n2)ccc1O,16,34,-9,73*,2,22
COc1ccccc1N1CC(O)=C(c2nc3ccccc3c(=O)[nH]2)C1=N,7,.,-4,99*,-1,-5
Clc1ccc(-c2cc(-c3nnc4n3CCCCC4)c3ccccc3n2)cc1,3,19,6,-3,9,19
O=C(O)/C=C\C(=O)NC1CCCCC1,19,32,12,-7,-11,6
CC1Sc2ccc(S(=O)(=O)CCC(=O)NCc3ccc(Cl)cc3)cc2NC1=O (configuration not stated),-2,2,-16,.,-9,0
NS(=O)(=O)c1ccc(NC(=O)Cn2ncc3c2-c2ccccc2OC3)cc1,-4,27,-12,-1,-7,11
CCOC(=O)c1c(N)n(CCOC(=O)c2cccs2)c2nc3ccccc3nc12,13,-4,12,60*,-13,18
O=C(CC1CCCCC1)N1CCCC(c2nc(-c3ccc(S(=O)(=O)N4CCCC4)cc3)no2)C1 (configuration not stated),-10,-2,11,55*,0,-4
Cc1c(C(=O)OCC(=O)NC(C)c2ccccc2)oc2ccccc12 (configuration not stated),27,-16,10,.,-10,-14
COc1ccc(C(=O)CCNc2ccc(C)c(Cl)c2)cc1,14,41,0,-2,0,13
CC(=O)Nc1ccc(NC(=O)CCCc2c[nH]c3ccccc23)cc1,-11,-15,-18,-1,-3,21
CCN(CC)S(=O)(=O)c1cccc(NC(=O)c2cc3ccccc3o2)c1,-53,1,-8,81*,21,20
COc1cccc(Nc2nc(N)nc(CCl)n2)c1,15,32,-1,.,69*,-3
Cc1ccc(S(=O)(=O)NCc2ccccc2)cc1C(=O)NCc1ccccn1,4,2,-14,.,1,15
CC1CC(C)CN(CCCNC(=O)c2ccc3c(c2)ncn3C2CCCC2)C1 (configuration not stated),23,-6,11,.,10,46
CN(C)CC(CCC(CN(C)C)C(=O)c1ccccc1)C(=O)c1ccccc1 (configuration not stated),.,26*,-4,.,71*,?
CC1CCN(CCOCCOc2ccc(Cl)cc2Br)CC1,21,20,-17,101*,64*,14
COC(=O)C(CC(C)C)Oc1ccc2c(C)cc(=O)oc2c1 (configuration not stated),22,-13,-6,85*,5,31
COCCCN(C(=O)Nc1cccc(Cl)c1)C(C)c1ccccn1 (configuration not stated),8,11,20,7,5,4
COc1ccc2oc(C(=O)Nc3nc(-c4ccccn4)cs3)c(C)c2c1,6,.,3,.,70*,15
C=CCSc1nc2ccccc2n1C(=O)/C=C/c1cc(OC)c(OC)c(OC)c1,42,4,6,5,-3,-31
CCC12C(=O)C(CC)(C(c3ccccc3)=C1c1ccccc1)[C@@H]1C(=O)N(c3ccc(C)cc3)C(=O)C12 (some centres not stated),9,23,12,40,57*,-11
SMILES,NLRP3 yeast inh,NALP1 inh,PolyA inh,Lmaj promast,T cruzi inh,Calb FLC
CCOC(=O)c1cc2n(c1/N=C/N(C)C)-c1ccccc1C2=O,3,4,-33,18,15,2
Fc1cccc(Nc2nc(N3CCOCC3)nc(N3CCOCC3)n2)c1,15,-7,-18,.,36,-4
CC1(C)N([O-])C2=C(CCCC2)[N+]1=O,5,4,16,-4,-12,3
C=C(C)C1CC=C(C)/C(=N/NC(=O)c2ccc(NC(=O)c3cccc(C)c3)cc2)C1 (configuration not stated),6,-7,-5,100*,-5,1
COC(=O)c1ccc(/C=C2/SC(=S)N(CCCC(=O)Nc3ccccn3)C2=O)cc1,3,33,-11,1,11,7
O=S(=O)(c1ccc(Cl)cc1)N1CCN(C2CCCCCC2)CC1,24,24,5,90*,-22,-14
CN(C)c1ccc(/C=C/c2cc[n+](C)cc2)cc1,14,-2,-11,99*,85*,16
CN1C/C(=C/c2ccncc2)C(=O)/C(=C/c2ccncc2)C1,7,66*,-19,.,-21,9
CC(c1ccco1)N(C(=O)c1ccccc1NS(=O)(=O)c1cccc([N+](=O)[O-])c1)c1ccccn1 (configuration not stated),2,22,-12,-1,-22,1
Clc1ccc(CN2CCC(Cc3ccccc3)CC2)cc1,12,28,-74,90*,-2,-16
COC(=O)c1cc(C)sc1NC(=O)CN1CCN(C(=O)C2CCCO2)CC1 (configuration not stated),-1,19,-23,.,10,?
Cc1ccc(NC(=O)CN2C(=O)S/C(=C\C(=O)Nc3ccc(Cl)cc3)C2=O)cc1,.,8,-12,63*,2,-7
Cc1ccc(SCCCCN2CCNCC2)cc1,16,0,-5,100*,27,?
